ChEMBL document CHEMBL3085747, “Synthesis and biological evaluation of substituted 1,2,3-benzotriazines and pyrido[3,2-d]-1,2,3-triazines as inhibitors of vascular endothelial growth factor receptor-2” (2013)

assay: Ratio of PTK787 GI50 to compound GI50 for HMVEC after 4 days by MTT assay; format: functional, Homo sapiens; conditions: not given

| Structure (SMILES) | RatioGI50 |
| --- | --- |
| COc1cc2c(Nc3ccc(F)c(Cl)c3)nnnc2cc1OCCCCl | 4 |

assay: Growth inhibition of HMVEC after 4 days by MTT assay; format: functional; conditions: Homo sapiens, 96 h
Procedure, shortened: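 Human microvascular endothelial cells were grown in DMEM with 4 mM L-glutamine, 4.50 g/L glucose and 10% heat-inactivated FBS. Cells were seeded at 2 × 10³/well for 24 h, then exposed to a range of compound concentrations for 4 days at 37 °C. MTT (2 mg/mL) was added, cells were dissolved in DMSO, and A570 was read. Growth inhibition is relative to untreated cells. GI50 is the mean of three independent experiments.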

| Structure (SMILES) | GI50 |
| --- | --- |
| CCOc1cc2nnnc(Nc3ccc(Br)c(F)c3)c2cc1OC | 73.3 µM |
| CCOc1cc2nnnc(Nc3cccc(C(F)(F)F)c3)c2cc1OC | > 80 µM |
| CCOc1cc2nnnc(Nc3ccc(C(F)(F)F)cc3)c2cc1OC | > 80 µM |
| CCOc1cc2nnnc(Nc3cccc(OC(F)(F)F)c3)c2cc1OC | 23.3 µM |
| CCOc1cc2nnnc(Nc3ccc(OC(F)(F)F)cc3)c2cc1OC | > 80 µM |
| CCOc1cc2nnnc(Nc3cccc(Cl)c3)c2cc1OC | 60 µM |
| CCOc1cc2nnnc(Nc3ccc(F)c(C(F)(F)F)c3)c2cc1OC | 31.7 µM |
| CCOc1cc2nnnc(Nc3ccccc3F)c2cc1OC | > 80 µM |
| CCOc1cc2nnnc(Nc3cccc(Br)c3)c2cc1OC | 39.8 µM |
| CCCCOc1cc2nnnc(Nc3ccc(Br)c(F)c3)c2cc1OC | > 80 µM |
| CCCCOc1cc2nnnc(Nc3ccc(Cl)c(Cl)c3)c2cc1OC | 15.5 µM |
| CCCCOc1cc2nnnc(Nc3ccc(C(F)(F)F)cc3)c2cc1OC | > 80 µM |
| CCCCOc1cc2nnnc(Nc3ccc(OC(F)(F)F)cc3)c2cc1OC | 30 µM |
| CCCCOc1cc2nnnc(Nc3ccc(F)c(C(F)(F)F)c3)c2cc1OC | 16.1 µM |
| CCCCOc1cc2nnnc(Nc3ccccc3F)c2cc1OC | > 80 µM |
| CCCCOc1cc2nnnc(Nc3cccc(Br)c3)c2cc1OC | 16.8 µM |
| CCCCOc1cc2nnnc(Nc3ccc(F)cc3)c2cc1OC | > 80 µM |
| CCCCOc1cc2nnnc(Nc3ccc(C)cc3)c2cc1OC | > 80 µM |
| CCCCCOc1cc2nnnc(Nc3ccc(Cl)cc3)c2cc1OC | 25.3 µM |

| Structure (SMILES) | GI50 |
| --- | --- |
| CCCCCOc1cc2nnnc(Nc3ccc(Br)c(F)c3)c2cc1OC | > 80 µM |
| CCCCCOc1cc2nnnc(Nc3cc(F)cc(F)c3)c2cc1OC | 27.9 µM |
| CCCCCOc1cc2nnnc(Nc3cccc(OC(F)(F)F)c3)c2cc1OC | 42.6 µM |
| CCCCCOc1cc2nnnc(Nc3ccc(OC(F)(F)F)cc3)c2cc1OC | 38 µM |
| CCCCCOc1cc2nnnc(Nc3ccc(F)cc3)c2cc1OC | > 80 µM |
| COc1cc2c(Nc3ccc(C(F)(F)F)cc3)nnnc2cc1OCCCCl | 44.4 µM |
| COc1cc2c(Nc3ccc(C)cc3)nnnc2cc1OCCCCl | 17.1 µM |
| COc1cc2c(Nc3ccc(F)c(Cl)c3)nnnc2cc1OCCCCl | 7.98 µM |
| Clc1ccc(Nc2nnnc3ccc(Cl)nc23)cc1 | 10.5 µM |
| Fc1cc(Nc2nnnc3ccc(Cl)nc23)ccc1Br | 9.56 µM |
| Clc1cc(Cl)cc(Nc2nnnc3ccc(Cl)nc23)c1 | 7.93 µM |
| FC(F)(F)c1cccc(Nc2nnnc3ccc(Cl)nc23)c1 | 5.25 µM |
| FC(F)(F)c1ccc(Nc2nnnc3ccc(Cl)nc23)cc1 | 8.06 µM |
| FC(F)(F)Oc1cccc(Nc2nnnc3ccc(Cl)nc23)c1 | 4.28 µM |
| FC(F)(F)Oc1ccc(Nc2nnnc3ccc(Cl)nc23)cc1 | 11.5 µM |
| Fc1ccc(Nc2nnnc3ccc(Cl)nc23)cc1C(F)(F)F | 10.8 µM |
| Fc1ccccc1Nc1nnnc2ccc(Cl)nc12 | 10.8 µM |
| Clc1ccc2nnnc(Nc3cccc(Br)c3)c2n1 | 7.24 µM |
| Clc1ccc(Nc2nnc(Cc3ccncc3)c3ccccc23)cc1 | 38.1 µM |
